{"source": "ChEMBL document CHEMBL3797186", "about": "“Single Residue Substitutions That Confer Voltage-Gated Sodium Ion Channel Subtype Selectivity in the NaV1.7 Inhibitory Peptide GpTx-1” (J Med Chem, 2016)", "key": {"[1]": {"target": "Sodium channel protein type 9 subunit alpha (Homo sapiens, UniProt Q15858)", "sequence (Q15858 whole entry)": "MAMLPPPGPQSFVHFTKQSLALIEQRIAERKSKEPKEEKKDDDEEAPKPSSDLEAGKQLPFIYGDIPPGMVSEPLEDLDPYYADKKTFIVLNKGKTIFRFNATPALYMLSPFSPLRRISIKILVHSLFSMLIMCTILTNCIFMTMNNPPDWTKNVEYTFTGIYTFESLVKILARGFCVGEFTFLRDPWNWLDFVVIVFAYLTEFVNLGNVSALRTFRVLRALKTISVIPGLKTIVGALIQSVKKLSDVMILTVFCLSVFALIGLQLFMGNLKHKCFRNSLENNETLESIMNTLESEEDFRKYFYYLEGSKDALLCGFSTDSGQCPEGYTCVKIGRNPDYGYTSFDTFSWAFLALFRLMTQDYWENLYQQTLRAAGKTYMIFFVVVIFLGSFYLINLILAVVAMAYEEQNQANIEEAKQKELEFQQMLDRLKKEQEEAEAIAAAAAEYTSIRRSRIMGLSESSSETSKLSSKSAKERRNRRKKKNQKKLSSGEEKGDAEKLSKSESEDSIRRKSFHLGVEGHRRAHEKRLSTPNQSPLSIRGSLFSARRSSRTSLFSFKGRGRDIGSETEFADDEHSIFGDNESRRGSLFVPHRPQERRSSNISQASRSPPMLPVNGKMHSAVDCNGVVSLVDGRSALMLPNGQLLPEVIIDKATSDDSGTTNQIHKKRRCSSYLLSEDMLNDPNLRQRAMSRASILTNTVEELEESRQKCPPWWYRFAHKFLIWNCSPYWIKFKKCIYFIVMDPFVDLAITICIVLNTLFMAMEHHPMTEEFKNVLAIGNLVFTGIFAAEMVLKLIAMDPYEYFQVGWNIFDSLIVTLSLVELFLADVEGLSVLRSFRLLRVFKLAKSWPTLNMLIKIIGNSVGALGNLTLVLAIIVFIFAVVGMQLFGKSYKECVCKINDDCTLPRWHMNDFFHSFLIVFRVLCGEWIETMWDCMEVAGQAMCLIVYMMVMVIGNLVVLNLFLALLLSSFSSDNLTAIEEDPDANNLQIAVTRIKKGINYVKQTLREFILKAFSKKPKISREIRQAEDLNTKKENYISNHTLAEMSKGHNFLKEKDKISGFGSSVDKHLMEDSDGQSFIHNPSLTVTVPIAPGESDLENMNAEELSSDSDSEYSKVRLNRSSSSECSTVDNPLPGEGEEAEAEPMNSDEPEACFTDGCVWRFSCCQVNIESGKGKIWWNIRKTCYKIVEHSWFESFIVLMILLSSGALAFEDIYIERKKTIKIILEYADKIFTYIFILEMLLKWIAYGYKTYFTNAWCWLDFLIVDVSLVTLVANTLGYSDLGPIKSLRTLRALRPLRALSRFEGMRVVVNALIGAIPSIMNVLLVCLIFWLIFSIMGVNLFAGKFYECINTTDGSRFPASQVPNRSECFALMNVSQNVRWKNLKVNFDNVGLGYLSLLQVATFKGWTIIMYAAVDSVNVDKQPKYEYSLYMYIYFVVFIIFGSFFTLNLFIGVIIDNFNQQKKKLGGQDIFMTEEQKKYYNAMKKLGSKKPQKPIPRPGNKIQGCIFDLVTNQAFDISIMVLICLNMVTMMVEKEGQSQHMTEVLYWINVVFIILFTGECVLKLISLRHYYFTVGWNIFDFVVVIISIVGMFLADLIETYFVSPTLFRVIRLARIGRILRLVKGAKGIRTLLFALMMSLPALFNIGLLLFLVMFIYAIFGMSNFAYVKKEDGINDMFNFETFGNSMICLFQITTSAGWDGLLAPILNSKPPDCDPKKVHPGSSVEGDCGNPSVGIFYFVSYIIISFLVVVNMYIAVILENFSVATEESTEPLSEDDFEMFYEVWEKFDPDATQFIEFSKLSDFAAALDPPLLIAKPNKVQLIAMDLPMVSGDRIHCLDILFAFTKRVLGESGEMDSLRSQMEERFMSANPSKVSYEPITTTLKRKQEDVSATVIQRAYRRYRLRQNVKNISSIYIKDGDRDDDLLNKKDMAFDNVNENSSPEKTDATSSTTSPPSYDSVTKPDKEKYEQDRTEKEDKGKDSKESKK", "assay": "Inhibition of human Nav1.7 expressed in HEK293 cells assessed as inward peak current by ion-works quattro patch clamp electrophysiology method", "type": "cell-based"}, "[2]": {"target": "Sodium channel protein type 5 subunit alpha (Homo sapiens, UniProt Q14524)", "sequence (Q14524 whole entry)": "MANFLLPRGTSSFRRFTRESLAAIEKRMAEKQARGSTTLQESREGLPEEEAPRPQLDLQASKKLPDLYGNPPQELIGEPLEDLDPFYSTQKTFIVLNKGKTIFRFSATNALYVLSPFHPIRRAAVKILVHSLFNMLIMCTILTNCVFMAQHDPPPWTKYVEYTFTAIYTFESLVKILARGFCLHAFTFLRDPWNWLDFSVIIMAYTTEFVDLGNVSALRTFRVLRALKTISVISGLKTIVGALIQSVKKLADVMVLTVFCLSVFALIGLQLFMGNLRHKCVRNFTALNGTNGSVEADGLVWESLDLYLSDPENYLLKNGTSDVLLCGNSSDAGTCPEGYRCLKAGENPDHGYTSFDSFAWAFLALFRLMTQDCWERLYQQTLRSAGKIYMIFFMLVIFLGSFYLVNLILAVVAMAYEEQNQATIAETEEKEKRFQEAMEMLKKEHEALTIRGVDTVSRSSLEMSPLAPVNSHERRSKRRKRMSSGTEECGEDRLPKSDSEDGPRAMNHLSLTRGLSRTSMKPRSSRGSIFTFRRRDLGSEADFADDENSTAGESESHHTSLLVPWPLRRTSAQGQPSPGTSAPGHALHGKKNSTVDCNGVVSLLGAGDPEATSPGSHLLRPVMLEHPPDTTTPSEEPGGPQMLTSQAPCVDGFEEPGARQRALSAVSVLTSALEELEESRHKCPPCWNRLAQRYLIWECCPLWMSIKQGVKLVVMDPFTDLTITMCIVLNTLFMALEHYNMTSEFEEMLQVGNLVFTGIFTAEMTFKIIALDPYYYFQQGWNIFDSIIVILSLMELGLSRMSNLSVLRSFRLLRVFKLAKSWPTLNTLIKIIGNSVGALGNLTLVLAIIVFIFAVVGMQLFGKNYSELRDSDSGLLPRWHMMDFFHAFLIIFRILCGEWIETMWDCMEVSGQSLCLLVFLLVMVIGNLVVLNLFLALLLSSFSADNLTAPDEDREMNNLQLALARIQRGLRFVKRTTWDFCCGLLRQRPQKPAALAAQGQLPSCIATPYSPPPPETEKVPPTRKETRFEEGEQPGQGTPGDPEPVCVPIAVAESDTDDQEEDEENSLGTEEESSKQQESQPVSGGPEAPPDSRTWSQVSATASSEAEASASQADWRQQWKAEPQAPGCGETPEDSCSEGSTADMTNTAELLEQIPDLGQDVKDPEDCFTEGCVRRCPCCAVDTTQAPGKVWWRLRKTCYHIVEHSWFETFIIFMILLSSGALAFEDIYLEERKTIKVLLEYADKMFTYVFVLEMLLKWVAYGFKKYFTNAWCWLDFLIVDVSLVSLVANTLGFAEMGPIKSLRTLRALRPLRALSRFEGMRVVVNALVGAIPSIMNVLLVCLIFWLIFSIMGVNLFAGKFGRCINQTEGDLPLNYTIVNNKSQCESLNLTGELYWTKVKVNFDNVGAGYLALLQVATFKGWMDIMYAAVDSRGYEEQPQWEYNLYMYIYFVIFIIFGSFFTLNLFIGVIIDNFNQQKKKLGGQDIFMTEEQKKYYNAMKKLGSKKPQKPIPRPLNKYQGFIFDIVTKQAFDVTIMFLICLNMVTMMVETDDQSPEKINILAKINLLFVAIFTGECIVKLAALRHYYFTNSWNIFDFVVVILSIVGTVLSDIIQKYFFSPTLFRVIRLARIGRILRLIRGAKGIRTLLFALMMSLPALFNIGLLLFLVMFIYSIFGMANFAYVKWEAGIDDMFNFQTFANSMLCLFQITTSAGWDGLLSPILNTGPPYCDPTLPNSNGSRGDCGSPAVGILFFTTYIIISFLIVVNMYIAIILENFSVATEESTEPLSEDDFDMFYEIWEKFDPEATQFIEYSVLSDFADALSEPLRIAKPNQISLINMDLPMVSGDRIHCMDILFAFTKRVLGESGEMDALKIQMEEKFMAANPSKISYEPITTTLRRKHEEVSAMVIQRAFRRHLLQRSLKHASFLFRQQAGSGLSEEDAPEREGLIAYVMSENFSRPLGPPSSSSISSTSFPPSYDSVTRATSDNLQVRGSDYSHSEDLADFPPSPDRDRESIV", "assay": "Inhibition of human Nav1.5 expressed in HEK293 cells assessed as inward peak current by ion-works quattro patch clamp electrophysiology method", "type": "cell-based", "in_short": "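Stable HEK293 line expressing human NaV1.5, recorded by population patch clamp on the IonWorks Quattro.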"}}, "note": "Positions of bridges follow the written chain, without caps; N, C: chain ends. Residues, ends and D or L forms follow the SMILES beside them.", "data": [{"smiles": "CC[C@@H](C)[C@H]1NC(=O)[C@H]2CSSC[C@@H]3NC(=O)[C@@H](C(C)C)NC(=O)[C@H](CC(C)C)NC(=O)[C@H](CC(N)=O)NC(=O)[C@@H]4CCCN4C(=O)[C@H](CCCNC(=N)N)NC(=O)[C@H](CSSC[C@@H](NC(=O)[C@@H](N)CC(=O)O)C(=O)N[C@H](C)C(=O)NCC(=O)N[C@@H](Cc4ccccc4)C(=O)N[C@H](CCSC)C(=O)N[C@@H](CCCNC(=N)N)C(=O)N[C@@H](CCCCN)C(=O)N2)NC(=O)[C@@H](CSSC[C@@H](C(=O)N[C@@H](CCCCN)C(=O)N[C@@H](Cc2ccc(O)cc2)C(=O)N[C@H](C(=O)N[C@@H](Cc2ccccc2)C(N)=O)C(C)C)NC(=O)[C@@H](Cc2c[nH]c4ccccc24)NC(=O)[C@H](CCCCN)NC(=O)[C@H](Cc2cnc[nH]2)NC(=O)[C@@H]([C@H](C)O)NC(=O)[C@@H](CCCNC(=N)N)NC(=O)[C@H](CO)NC3=O)NC(=O)[C@@H](CCCCN)NC(=O)[C@H](CC(=O)O)NC(=O)[C@@H](CC(N)=O)NC(=O)[C@H](CC(=O)O)NC(=O)[C@@H]2CCCN2C1=O", "values": [{"measurement": "IC50", "setting": "[1]", "value": 430, "unit": "nM"}, {"measurement": "IC50", "setting": "[2]", "value": "> 5000", "unit": "nM"}]}, {"smiles": "CC[C@H](C)[C@@H]1NC(=O)[C@@H]2CSSC[C@@H]3NC(=O)[C@H](C(C)C)NC(=O)[C@H](CC(C)C)NC(=O)[C@H](CC(N)=O)NC(=O)[C@@H]4CCCN4C(=O)[C@H](CCCNC(=N)N)NC(=O)[C@H](CSSC[C@H](NC(=O)[C@@H](N)CC(=O)O)C(=O)N[C@@H](CC(C)C)C(=O)NCC(=O)N[C@@H](Cc4ccccc4)C(=O)N[C@@H](CCSC)C(=O)N[C@@H](CCCNC(=N)N)C(=O)N[C@@H](CCCCN)C(=O)N2)NC(=O)[C@H](CSSC[C@@H](C(=O)N[C@@H](CCC(=O)O)C(=O)N[C@@H](Cc2ccc(O)cc2)C(=O)N[C@H](C(=O)N[C@@H](Cc2ccccc2)C(N)=O)C(C)C)NC(=O)[C@H](Cc2c[nH]c4ccccc24)NC(=O)[C@H](CCCCN)NC(=O)[C@H](Cc2cnc[nH]2)NC(=O)[C@H]([C@@H](C)O)NC(=O)[C@H](CCCNC(=N)N)NC(=O)[C@H](CO)NC3=O)NC(=O)[C@H](CCCCN)NC(=O)[C@H](CC(=O)O)NC(=O)[C@H](CC(N)=O)NC(=O)[C@H](CC(=O)O)NC(=O)[C@@H]2CCCN2C1=O", "note": "(H-DCLGFMRKCIPDNDKCCRPNLVCSRTHKWCEYVF-NH2; disulfide 2-17, 9-23, 16-30)", "values": [{"measurement": "IC50", "setting": "[1]", "value": "> 5000", "unit": "nM"}, {"measurement": "IC50", "setting": "[2]", "value": "> 5000", "unit": "nM"}]}, {"smiles": "CC[C@H](C)[C@@H]1NC(=O)[C@@H]2CSSC[C@@H]3NC(=O)[C@H](C(C)C)NC(=O)[C@H](CC(C)C)NC(=O)[C@H](CC(N)=O)NC(=O)[C@@H]4CCCN4C(=O)[C@H](CCCNC(=N)N)NC(=O)[C@H](CSSC[C@H](NC(=O)[C@H](CC(=O)O)NC(=O)[C@@H](N)CCCCN)C(=O)N[C@@H](CC(C)C)C(=O)NCC(=O)N[C@@H](Cc4ccccc4)C(=O)N[C@@H](CCSC)C(=O)N[C@@H](CCCNC(=N)N)C(=O)N[C@@H](CCCCN)C(=O)N2)NC(=O)[C@H](CSSC[C@@H](C(=O)N[C@@H](CCCCN)C(=O)N[C@@H](Cc2ccc(O)cc2)C(=O)N[C@H](C(=O)N[C@@H](Cc2ccccc2)C(N)=O)C(C)C)NC(=O)[C@H](Cc2c[nH]c4ccccc24)NC(=O)[C@H](CCCCN)NC(=O)[C@H](Cc2cnc[nH]2)NC(=O)[C@H]([C@@H](C)O)NC(=O)[C@H](CCCNC(=N)N)NC(=O)[C@H](CO)NC3=O)NC(=O)[C@H](CCCCN)NC(=O)[C@H](CC(=O)O)NC(=O)[C@H](CC(N)=O)NC(=O)[C@H](CC(=O)O)NC(=O)[C@@H]2CCCN2C1=O", "values": [{"measurement": "IC50", "setting": "[1]", "value": 120, "unit": "nM"}, {"measurement": "IC50", "setting": "[2]", "value": "> 5000", "unit": "nM"}]}, {"smiles": "CC[C@H](C)[C@@H]1NC(=O)[C@@H]2CSSC[C@@H]3NC(=O)[C@H](C(C)C)NC(=O)[C@H](CC(C)C)NC(=O)[C@H](CC(N)=O)NC(=O)[C@@H]4CCCN4C(=O)[C@H](CCCNC(=N)N)NC(=O)[C@H](CSSC[C@H](NC(=O)[C@@H](N)CC(=O)O)C(=O)N[C@@H](CC(C)C)C(=O)NCC(=O)N[C@@H](Cc4ccccc4)C(=O)N[C@@H](CCSC)C(=O)N[C@@H](CCCNC(=N)N)C(=O)N[C@@H](CCCCN)C(=O)N2)NC(=O)[C@H](CSSC[C@@H](C(=O)N[C@@H](CCCCN)C(=O)N[C@@H](Cc2ccc(O)cc2)C(=O)N[C@H](C(=O)N[C@@H](Cc2ccccc2)C(N)=O)C(C)C)NC(=O)[C@H](Cc2c[nH]c4ccccc24)NC(=O)[C@H](CCCCN)NC(=O)[C@H](Cc2cnc[nH]2)NC(=O)[C@H]([C@@H](C)O)NC(=O)[C@H](CCCNC(=N)N)NC(=O)[C@H](CO)NC3=O)NC(=O)[C@H](CCCCN)NC(=O)[C@H](CC(=O)O)NC(=O)[C@H](CC(N)=O)NC(=O)[C@H](Cc2c[nH]c3ccccc23)NC(=O)[C@@H]2CCCN2C1=O", "note": "(H-DCLGFMRKCIPWNDKCCRPNLVCSRTHKWCKYVF-NH2; disulfide 2-17, 9-23, 16-30)", "values": [{"measurement": "IC50", "setting": "[1]", "value": 60, "unit": "nM"}, {"measurement": "IC50", "setting": "[2]", "value": "> 5000", "unit": "nM"}]}, {"smiles": "CC[C@H](C)[C@@H]1NC(=O)[C@@H]2CSSC[C@@H]3NC(=O)[C@H](C(C)C)NC(=O)[C@H](CC(C)C)NC(=O)[C@H](CC(N)=O)NC(=O)[C@@H]4CCCN4C(=O)[C@H](CCCNC(=N)N)NC(=O)[C@H](CSSC[C@H](NC(=O)[C@H](CC(=O)O)NC(=O)[C@@H](N)CCC(=O)O)C(=O)N[C@@H](CC(C)C)C(=O)NCC(=O)N[C@@H](Cc4ccccc4)C(=O)N[C@@H](CCSC)C(=O)N[C@@H](CCCNC(=N)N)C(=O)N[C@@H](CCCCN)C(=O)N2)NC(=O)[C@H](CSSC[C@@H](C(=O)N[C@@H](CCCCN)C(=O)N[C@@H](Cc2ccc(O)cc2)C(=O)N[C@H](C(=O)N[C@@H](Cc2ccccc2)C(N)=O)C(C)C)NC(=O)[C@H](Cc2c[nH]c4ccccc24)NC(=O)[C@H](CCCCN)NC(=O)[C@H](Cc2cnc[nH]2)NC(=O)[C@H]([C@@H](C)O)NC(=O)[C@H](CCCNC(=N)N)NC(=O)[C@H](CO)NC3=O)NC(=O)[C@H](CCCCN)NC(=O)[C@H](CC(=O)O)NC(=O)[C@H](CC(N)=O)NC(=O)[C@H](CC(=O)O)NC(=O)[C@@H]2CCCN2C1=O", "values": [{"measurement": "IC50", "setting": "[1]", "value": 270, "unit": "nM"}, {"measurement": "IC50", "setting": "[2]", "value": "> 5000", "unit": "nM"}]}, {"smiles": "CC[C@H](C)[C@@H]1NC(=O)[C@@H]2CSSC[C@@H]3NC(=O)[C@H](C(C)C)NC(=O)[C@H](CC(C)C)NC(=O)[C@H](CC(N)=O)NC(=O)[C@@H]4CCCN4C(=O)[C@H](CCCNC(=N)N)NC(=O)[C@H](CSSC[C@H](NC(=O)[C@@H](N)CC(=O)O)C(=O)N[C@@H](CC(C)C)C(=O)NCC(=O)N[C@@H](Cc4ccccc4)C(=O)N[C@@H](CCSC)C(=O)N[C@@H](CCCNC(=N)N)C(=O)N[C@@H](CCCCN)C(=O)N2)NC(=O)[C@H](CSSC[C@@H](C(=O)N[C@@H](CCCCN)C(=O)N[C@@H](Cc2ccc(O)cc2)C(=O)N[C@H](C(=O)N[C@@H](Cc2ccccc2)C(=O)N[C@@H](CCCNC(=N)N)C(N)=O)C(C)C)NC(=O)[C@H](Cc2c[nH]c4ccccc24)NC(=O)[C@H](CCCCN)NC(=O)[C@H](Cc2cnc[nH]2)NC(=O)[C@H]([C@@H](C)O)NC(=O)[C@H](CCCNC(=N)N)NC(=O)[C@H](CO)NC3=O)NC(=O)[C@H](CCCCN)NC(=O)[C@H](CC(=O)O)NC(=O)[C@H](CC(N)=O)NC(=O)[C@H](CC(=O)O)NC(=O)[C@@H]2CCCN2C1=O", "values": [{"measurement": "IC50", "setting": "[1]", "value": 130, "unit": "nM"}, {"measurement": "IC50", "setting": "[2]", "value": "> 5000", "unit": "nM"}]}, {"smiles": "CC[C@H](C)[C@@H]1NC(=O)[C@@H]2CSSC[C@@H]3NC(=O)[C@H](C(C)C)NC(=O)[C@H](CC(C)C)NC(=O)[C@H](CC(N)=O)NC(=O)[C@@H]4CCCN4C(=O)[C@H](CCCNC(=N)N)NC(=O)[C@H](CSSC[C@H](NC(=O)[C@@H](N)CC(=O)O)C(=O)N[C@@H](CC(C)C)C(=O)NCC(=O)N[C@@H](Cc4ccccc4)C(=O)N[C@@H](CCSC)C(=O)N[C@@H](CCCNC(=N)N)C(=O)N[C@@H](CCCCN)C(=O)N2)NC(=O)[C@@H](CSSC[C@@H](C(=O)N[C@@H](CCCCN)C(=O)N[C@@H](Cc2ccc(O)cc2)C(=O)N[C@H](C(=O)N[C@@H](Cc2ccccc2)C(N)=O)C(C)C)NC(=O)[C@H](Cc2c[nH]c4ccccc24)NC(=O)[C@H](CCCCN)NC(=O)[C@H](Cc2cnc[nH]2)NC(=O)[C@H](C)NC(=O)[C@H](CCCNC(=N)N)NC(=O)[C@H](CO)NC3=O)NC(=O)[C@H](CCCCN)NC(=O)[C@H](CC(=O)O)NC(=O)[C@H](CC(N)=O)NC(=O)[C@H](CC(=O)O)NC(=O)[C@@H]2CCCN2C1=O", "values": [{"measurement": "IC50", "setting": "[1]", "value": 260, "unit": "nM"}, {"measurement": "IC50", "setting": "[2]", "value": "> 5000", "unit": "nM"}]}, {"smiles": "CSCC[C@@H]1NC(=O)[C@H](Cc2ccccc2)NC(=O)CNC(=O)[C@H](CC(C)C)NC(=O)[C@@H](NC(=O)[C@@H](N)CC(=O)O)CSSC[C@@H]2NC(=O)[C@@H]3CSSC[C@@H](C(=O)N[C@@H](CCCCN)C(=O)N[C@@H](Cc4ccc(O)cc4)C(=O)N[C@H](C(=O)N[C@@H](Cc4ccccc4)C(N)=O)C(C)C)NC(=O)[C@H](Cc4c[nH]c5ccccc45)NC(=O)[C@H](CCCCN)NC(=O)[C@H](Cc4cnc[nH]4)NC(=O)[C@H]([C@@H](C)O)NC(=O)[C@H](CCCNC(=N)N)NC(=O)[C@H](CO)NC(=O)[C@H](CSSC[C@H](NC(=O)[C@H](CCCCN)NC(=O)[C@H](CCCNC(=N)N)NC1=O)C(=O)N[C@@H](CCCCN)C(=O)N1CCC[C@H]1C(=O)N[C@@H](CC(=O)O)C(=O)N[C@@H](CC(N)=O)C(=O)N[C@@H](CC(=O)O)C(=O)N[C@@H](CCCCN)C(=O)N3)NC(=O)[C@H](C(C)C)NC(=O)[C@H](CC(C)C)NC(=O)[C@H](CC(N)=O)NC(=O)[C@@H]1CCCN1C(=O)[C@H](CCCNC(=N)N)NC2=O", "note": "(H-DCLGFMRKCKPDNDKCCRPNLVCSRTHKWCKYVF-NH2; disulfide 2-17, 9-23, 16-30)", "values": [{"measurement": "IC50", "setting": "[1]", "value": 230, "unit": "nM"}, {"measurement": "IC50", "setting": "[2]", "value": "> 5000", "unit": "nM"}]}]}
